The full list was thinned out, with hits kept by preference.
IDH1 mut inh – IDH1 R132H (human) inhibition | O75874 | IDH1 R132H reductase, diaphorase/resazurin fluorescence, 60 min | inhibition, % at 10 µM | 0.18% of 70,000 active | AID 624101; in the data active = inhibition above about 34%; inconclusive = no clear call, values can overlap the other calls; inactive = below about 11%;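 note: 0% = DMSO and 100% = no enzyme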
Target sequence (O75874 whole entry R132H): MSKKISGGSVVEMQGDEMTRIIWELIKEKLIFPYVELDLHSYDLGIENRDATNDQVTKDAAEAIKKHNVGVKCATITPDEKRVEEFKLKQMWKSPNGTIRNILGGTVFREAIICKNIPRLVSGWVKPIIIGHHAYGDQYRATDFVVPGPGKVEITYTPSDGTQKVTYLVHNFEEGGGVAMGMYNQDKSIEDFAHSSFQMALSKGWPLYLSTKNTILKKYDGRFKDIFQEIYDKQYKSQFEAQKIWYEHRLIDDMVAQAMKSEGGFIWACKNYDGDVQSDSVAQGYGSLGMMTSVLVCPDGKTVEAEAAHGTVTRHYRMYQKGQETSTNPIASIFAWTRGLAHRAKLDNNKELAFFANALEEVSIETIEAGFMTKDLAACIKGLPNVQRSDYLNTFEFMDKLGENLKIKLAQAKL
T cruzi growth-1 – T. cruzi proliferation inhibition | AID 624255 | inhibition, % at 8.34 µM | 5.9% of 77,000 active | T. cruzi beta-gal in NIH3T3, GalScreen luminescence, 90 h;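 active = mean inhibition above about 93%, with at least 55% of replicates each passing it, limit read from the data, passing the limit was not always enough; inconclusive = only one of those two conditions holds; inactive = neither condition holds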
KDM4C inh – inhibitors of human demethylase GASC-1 KDM4C. Q9H3R0. GST-KDM4C 2-372, H3K9me3 peptide, LANCE TR-FRET. inhibition, % at 12.5 µM. 0.15% of 96,000 active;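 active = mean replicate inhibition above about 25%, with at least 55% of replicates also reaching it, limit read from the data, passing the limit was not always enough; inconclusive = only one of those two conditions met; inactive = neither condition met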
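System – N-terminal GST-fused human GASC-1 (KDM4C) fragment, residues 2-372 · Input – enzyme final amount 10 nM · Technique – LANCE TR-FRET, Eu antibody, ULight-streptavidin, EDTA, ex 340 nm, em 618/671 nm · Medium – HEPES buffer, pH 7.5, plus ascorbate · Incubation – enzyme reaction 30 min, then detection 60 min, both room temperature · Reagent – H3K9me3 peptide with Fe(II)/2OG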
T cruzi growth-2 – Trypanosoma cruzi proliferation inhibition; shares compounds with T cruzi growth-1; T. cruzi beta-gal in NIH3T3, GalScreen luminescence, 90 h; inhibition, % at 8.35 µM; 72% of 5,600 active;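 active = mean replicate inhibition above about 95% and at least 55% of replicates individually reaching it, limit read from the data; inconclusive = only one of the two criteria is met; inactive = neither criterion is met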
T cruzi growth-3 – inhibitors of T. cruzi proliferation; inhibition, % at 2.09 µM; T. cruzi beta-gal in NIH3T3, GalScreen luminescence, 90 h; shares compounds with T cruzi growth-1; 21% of 5,600 active;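 active = mean inhibition above about 95%, with at least 55% of replicates also reaching it, limit read from the data; inconclusive = meets just one of the two conditions; inactive = meets neither condition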;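 note: plate controls were neutral control median for no effect and positive control median for full effect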
3T3 cytotox – NIH/3T3 (mouse) viability loss; cytotoxicity (signal decrease), % at 8.35 µM; AID 651742; shares compounds with T cruzi growth-1; NIH/3T3 viability, CellTiter-Glo ATP luminescence, 90 h; 14% of 5,600 active;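 active = mean signal decrease across replicates above about 35% based on untreated-well scatter, with enough replicates individually passing, limit read from the data; inconclusive = no rule stated though some were filed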;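 note: 0% = median of neutral control wells and 100% = median of positive control wells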
NIH3T3 tox 2 – kills mouse NIH/3T3 fibroblasts. NIH/3T3 viability, CellTiter-Glo ATP luminescence, 90 h. shares compounds with T cruzi growth-1. AID 651744. 56% of 5,600 active. inhibition, % at 24.9 µM;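 active = mean loss of cell viability signal at or above a set limit, and enough replicates individually reaching it; inconclusive = meets only the mean limit or only the replicate share; inactive = meets neither condition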;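 note: 0% = median of neutral control wells and 100% = median of positive control wells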
* hit, by the source's call; ? = inconclusive; / = no result given.

SMILES	IDH1 mut inh	T cruzi growth-1	KDM4C inh	T cruzi growth-2	T cruzi growth-3	3T3 cytotox	NIH3T3 tox 2
N#C[C@@H]1[C@@H](c2ccc(C3=CCCCC3)cc2)[C@@H](CO)N1C(=O)NC1CCCC1	/	/	2.2	/	/	/	/
CC(=O)N(C)C[C@H]1Oc2cc(-c3ccc(F)cc3)ccc2S(=O)(=O)N([C@H](C)CO)C[C@@H]1C	3.2	42.4	-1.9	/	/	/	/
Cc1ccc(C(=O)O)cc1NC(=O)CCN1C(=O)c2ccccc2C1=O	0.0	/	/	/	/	/	/
COc1ccc(NC(=O)CN(C)S(=O)(=O)c2ccc(Br)cc2)c([N+](=O)[O-])c1	-0.2	/	/	/	/	/	/
C/C=C/c1ccc2c(c1)O[C@H](CN(C)C(=O)Nc1cccc(F)c1)[C@@H](C)CN([C@@H](C)CO)S2(=O)=O	-0.2	41.7	-1.0	/	/	/	/
Cc1ccc(S(=O)(=O)N(C)C[C@@H]2OCCCC[C@H](C)Oc3ccc(NC(=O)Nc4ccc(F)cc4)cc3C(=O)N([C@H](C)CO)C[C@@H]2C)cc1	-1.4	109.0*	-0.1	96.7*	106.6*	3.0	41.4*
Cc1cccc(S(=O)(=O)N2C[C@H](O)COC[C@@H]3O[C@H](CC(=O)Nc4ccc(-c5ccccc5)cc4)CC[C@H]32)c1	/	111.7*	-0.5	101.8*	106.6*	10.2	15.9
COC(=O)c1cc(OC)c(OC)cc1NC(=O)COc1ccc(C)cc1Br	-0.3	/	/	/	/	/	/
Cc1ccc(S(=O)(=O)N(C)C[C@H]2Oc3cc(C4=CCCC4)ccc3S(=O)(=O)N([C@@H](C)CO)C[C@H]2C)cc1	-1.2	/	-0.5	/	/	/	/
C[C@H](CO)N1C[C@H](C)[C@H](CN(C)Cc2ccc3c(c2)OCO3)Oc2ccc(NC(=O)NC3CCCCC3)cc2C1=O	-0.8	100.1*	-2.3	?	97.0*	27.8	51.3*
OC[C@H]1[C@H](c2ccc(-c3ccc(F)cc3)cc2)[C@@H]2CN(Cc3cccnc3)CCCCN12	/	110.1*	0.5	114.4*	90.6	16.7	102.6*
C[C@H](CO)N1C[C@H](C)[C@H](CN(C)Cc2ccc(Oc3ccccc3)cc2)Oc2c(NC(=O)Nc3ccc4c(c3)OCO4)cccc2C1=O	0.7	87.8	-1.6	/	/	/	/
C[C@H](CO)N1C[C@H](C)[C@@H](CN(C)C)OCCCC[C@H](C)Oc2ccc(NC(=O)Nc3ccc(F)cc3)cc2C1=O	-0.6	8.3	0.7	/	/	/	/
C[C@H]1CCCCO[C@@H](CN(C)C(=O)Nc2ccc(C(F)(F)F)cc2)[C@@H](C)CN([C@@H](C)CO)C(=O)c2cc(NC(=O)Nc3ccc(C(F)(F)F)cc3)ccc2O1	/	125.6*	-1.0	109.4*	111.2*	-7.1	5.6
O=C(NCc1ccco1)C1(c2ccccc2)CCOCC1	-0.1	/	/	/	/	/	/
O=S(=O)(c1ccccc1)N1C[C@H]2[C@@H](c3ccccc31)[C@@H](CO)N2Cc1ccc2c(c1)OCO2	/	101.3*	-4.5	101.1*	44.3	18.1	16.0
CCOC(=O)c1c(NC(=O)CCN2CCC(C)CC2)sc2c1CC(C)(C)OC2	-0.2	/	/	/	/	/	/
C[C@@H]1CN([C@H](C)CO)S(=O)(=O)c2ccc(C#CC3CCCC3)cc2O[C@@H]1CN(C)S(C)(=O)=O	/	110.4	-0.9	/	/	/	/
CC(=O)OC/C=C(\C)CC/C=C(\C)C(C/C=C(\CC/C=C(\C)COC(C)=O)C(=O)O)OC(C)=O (centres undefined)	0.7	/	/	/	/	/	/
CCC(=O)N1CCCCN2[C@H](CO)[C@H](c3ccc(-c4ccc(F)cc4)cc3)[C@@H]2C1	/	105.8*	-0.3	78.1	-14.4	26.0	53.5*
CCc1cc2c(=O)n(CC(=O)Nc3ccccc3OC)cnc2s1	-0.2	/	/	/	/	/	/
COCC(=O)N(C)C[C@@H]1[C@H](c2ccc(-c3cccnc3)cc2)[C@@H](CO)N1C(C)=O	/	99.9*	-0.6	-70.3	-21.5	-30.4	-27.4
N#C[C@H]1[C@H](c2ccc(C#Cc3ccccc3F)cc2)[C@H](CO)N1C(=O)C1CCC1	/	55.2	-2.5	/	/	/	/
C[C@@H]1CN([C@@H](C)CO)C(=O)Cc2cc(NC(=O)c3ccncc3)ccc2O[C@H]1CN(C)Cc1ccc(Oc2ccccc2)cc1	0.0	104.9*	-1.4	104.8*	84.0	23.7	102.8*
O=C(NCCCN1CCCC1=O)c1cc(-c2ccccn2)nc2ccc(Br)cc12	-0.5	/	/	/	/	/	/
SMILES	IDH1 mut inh	T cruzi growth-1	KDM4C inh	T cruzi growth-2	T cruzi growth-3	3T3 cytotox	NIH3T3 tox 2
CC1CCc2c(sc3ncn(CC(=O)Nc4ccccc4C(F)(F)F)c(=O)c23)C1 (centres undefined)	0.4	/	/	/	/	/	/
O=[N+]([O-])c1ccc2nc(CSc3ncnc4ccccc34)[nH]c2c1	0.9	/	/	/	/	/	/
CN(C)CC(=O)N1[C@H](CO)[C@H](c2ccc(C#CC3CCCC3)cc2)[C@@H]1C#N	-1.9	95.9*	2.4	101.5*	107.2*	12.3	8.7
COC(=O)c1ccc(NC(=O)CN(C)S(=O)(=O)c2ccc3ccccc3c2)cc1	0.3	/	/	/	/	/	/
CC(C)CC#Cc1ccc2c(c1)O[C@@H](CN(C)Cc1ccccc1)[C@H](C)CN([C@@H](C)CO)S2(=O)=O	-2.2	124.6*	0.5	105.6*	?	48.7*	104.1*
COc1ccc(S(=O)(=O)N(C)CC(=O)Nc2ccc(F)c(Cl)c2)cc1C	-0.4	/	/	/	/	/	/
CC(C)CC#Cc1ccc2c(c1)O[C@H](CN(C)Cc1ccccc1)[C@H](C)CN([C@@H](C)CO)S2(=O)=O	-0.8	122.3*	-0.4	93.2	110.8*	20.6	106.7*
COC(=O)CN(c1ccc(Cl)c(C(F)(F)F)c1)S(=O)(=O)c1ccc(C)cc1	-0.2	/	/	/	/	/	/
COc1ccc(NC(=O)N(C)C[C@H]2OCCCC[C@H](C)Oc3ccc(NC(=O)Nc4ccc(F)cc4)cc3C(=O)N([C@@H](C)CO)C[C@H]2C)cc1	/	-23.4	-1.9	/	/	/	/
CN(CC(=O)Nc1ccc(C(N)=O)cc1)S(=O)(=O)c1ccc(F)cc1	0.2	/	/	/	/	/	/
CN(C)CC(=O)N1[C@H](CO)[C@@H](c2ccc(C#CC3CCCC3)cc2)[C@@H]1C#N	/	9.3	3.3	/	/	/	/
C[C@@H]1CN([C@@H](C)CO)C(=O)c2cc(NC(=O)Nc3ccccc3)ccc2O[C@H]1CN(C)Cc1ccc(Oc2ccccc2)cc1	/	57.5	0.8	/	/	/	/
C[C@H]1CN([C@@H](C)CO)C(=O)c2cccc(NC(=O)Nc3ccc(F)cc3)c2O[C@H]1CN(C)Cc1ccc(C(F)(F)F)cc1	0.5	55.4	-0.2	/	/	/	/
CN1c2ccc(-c3cccc(C#N)c3)cc2[C@@H]2[C@@H](CCN2C(=O)Nc2cc(F)ccc2F)[C@@H]1CO	/	?	-1.8	99.6*	93.3	22.3	13.2

Bioassay records as filed in PubChem.
